Data set [1] deals with PC-12. Briefly: Neuroprotective activity against oxygen glucose deprivation-induced cell death in rat PC12 cells assessed as change in cell viability at 10 uM after 24 hrs by MTT assay relative to control. It counts as functional. In outline: (§1)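 Undifferentiated PC12 cells (passage 12−14), 1 × 10^6 plated overnight in DMEM/F12 with 5% FBS and 5% horse serum. OGD: glucose-free HBSS under argon in an anaerobic chamber, 1.5 h at 37 °C. Reoxygenated in fresh growth medium with compound or DMSO vehicle for 24 h at 37 °C. Viability by MTT (0.5 mg/mL, 4 h), DMSO-solubilised, A540. % change vs vehicle control; mean ± SEM, n=3, triplicate experiments.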
A general note: Formazan colour is commonly taken as a measure of viable cells.

For data set [2], the system named is PC-12. As to the kind of experiment: Neuroprotective activity against oxygen glucose deprivation-induced cell death in rat PC12 cells assessed as change in cell viability at 1 uM after 24 hrs by MTT assay relative to control. It is filed as functional. In outline:
as §1

For data set [3], the system named is PC-12. As to the kind of experiment: Neuroprotective activity against oxygen glucose deprivation-induced cell death in rat PC12 cells assessed as change in cell viability at 25 uM after 24 hrs by MTT assay relative to control. It is filed as functional. A digest of the protocol:
as §1

Data set [4] can be described thus: Drug uptake in cytosol of rat PC12 cells at 25 after 24 hrs under oxygen glucose deprivation condition by LC-MS/MS analysis. It is filed as ADME, subcellular, PC-12. In outline:
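After OGD (as in the neuroprotection assay), 1×10^6 PC12 cells were exposed to analyte at 25 μM for 24 h; a non-OGD plate served as control. Medium and cytosolic fractions (HEPES/NP-40 lysis buffer, 15 min at 0 °C, centrifuged) were diluted in 2% formic acid, spiked with the deuterated/nondeuterated partner as internal standard, and analysed by UPLC-MS/MS (MRM). AUCs were normalised to the internal standard.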

A short description of data set [5]: Thiol reactivity of the compound in pH 7.4 PBS buffer at 250 uM after 2 to 12 hrs by HPLC-PDA analysis. It is filed as physicochemical. As to conditions: pH 7.4, 250 µM. A digest of the protocol: (§2)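 Compound (250 μM) or N-ethylmaleimide control (250 μM) incubated with or without N-acetylcysteine (5 mM) in 50 mM PBS, pH 7.4, at 37 °C. Aliquots taken at 2 and 12 h were analysed by HPLC-PDA. Peak AUC at each analyte's λmax gave the remaining starting material.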

Data set [6] in a line: Drug uptake in C57BL/6 mouse plasma at 20 mg/kg, ip or po measured after 1 to 12 hrs by LC-MS/MS analysis. Conditions: in vivo. It counts as ADME, organism-based. In outline:
(§3)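 Male C57BL/6 mice (n = 4 per group) given the HCl salt at 20 mg/kg, either by oral gavage in sesame oil or ip in 0.9% NaCl with 1% DMSO. Sacrificed at 1, 2 or 12 h. Plasma (cardiac puncture, K2EDTA) and forebrain homogenate underwent solid-phase extraction with the d4 internal standard, then LC-MS/MS MRM quantitation against a spiked-brain calibration curve. Concentrations normalised to tissue weight; duplicate LC runs.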

The test system of data set [7] is PC-12. As to the kind of experiment: Neuroprotective activity against oxygen glucose deprivation-induced cell death in rat PC12 cells assessed as change in cell viability after 24 hrs by resorufin-dye based assay. It counts as functional. As to conditions: PC-12, 24 h. A digest of the protocol:
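PC12 cells (undifferentiated, passage 12−14) given OGD for 90 min (glucose-free HBSS, argon, 37 °C), then normoxic growth medium with compound at 0.1, 1, 5, 10, 25 or 50 μM for 24 h. PrestoBlue (10%, 30 min) fluorescence at 560/590 nm. Viability as percent change against vehicle-control mean; control plates without OGD were included.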

The nature of data set [8]: Half life in C57BL/6 mouse plasma at 20 mg/kg, ip or po measured after 1 to 12 hrs by LC-MS/MS analysis. It counts as ADME, organism-based. In outline: as §3
For data set [9], the system named is PC-12. As to the kind of experiment: Neuroprotective activity against oxygen glucose deprivation-induced cell death in rat PC12 cells assessed as reduction in cell viability at 50 uM after 24 hrs by MTT assay. It is filed as functional, cell-based.
The subject of data set [10] is Mus musculus. As to the kind of experiment: Effect on CREB phosphorylation in hippocampal tissue of scopolamine-induced C57BL/6 mouse memory deficit model at 20 mg/kg, ip treated for 2 hrs prior to test followed by scopolamine challenge 30 mins prior to test by Western blot analysis. It is filed as organism-based. Conditions: in vivo. In outline: (§4)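 C57BL/6 mice (N = 8 per cohort, blinded) received the HCl salt at 20 mg/kg ip (saline/1% DMSO) or vehicle 2 h before sacrifice, and scopolamine at 1 mg/kg ip or saline 30 min before sacrifice. Hippocampal lysates were run on 10−20% Tris-glycine gels and transferred to PVDF. Blots were probed with pCREB Ser133, CREB, p-ERK1/2 Thr202/Tyr204 and ERK1/2 antibodies, normalised to GAPDH and expressed as phospho:total.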
(A western blot detects proteins with antibodies after separation by electrophoresis.)

The test system of data set [11] is PC-12. Briefly: Cytotoxicity against rat PC12 cells assessed as reduction in cell viability at 50 uM after 24 hrs by MTT assay. As to conditions: pc-12, 24 h. It counts as cell-based.
Data set [12] is described as follows: Drug uptake in C57BL/6 mouse brain at 20 mg/kg, ip or po measured after 1 to 12 hrs by LC-MS/MS analysis. It is filed as ADME, organism-based. Conditions: in vivo. A digest of the protocol: as §3
For data set [13], the system named is Mus musculus. Briefly: Effect on CREB phosphorylation in C57BL/6 mouse forebrain at 20 mg/kg, ip or po measured after 1 to 12 hrs by ELISA. It is filed as organism-based. Conditions: in vivo. For orientation: In an ELISA, binding on a coated surface is turned into a signal by an enzyme label.
Data set [14] relates to Mus musculus. Briefly: Reversal of scopolamine-induced memory impairment in C57BL/6 mouse assessed as latency time to enter dark compartment at 20 mg/kg, ip administered 60 to 120 mins prior to training followed by scopolamine challenge 30 mins prior to training measured after 24 hrs (reference value: 63.5 +/- 30 sec). It counts as functional. A digest of the protocol:
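Male C57BL/6 mice, habituated to confirm photophobia, were given the HCl salt (0.1–20 mg/kg ip in 0.9% NaCl/1% DMSO) 60 or 120 min before training, and scopolamine 1 mg/kg ip 30 min before training. Double-trial step-through training used a 0.5 mA, 3 s shock. Latency to enter the dark side was measured 24 h later (cut-off 300 s). n = 8–9; ANOVA with Dunnett's test.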

Data set [15] in a line: Stability of the compound in pH 7.4 PBS buffer at 250 uM after 2 to 12 hrs in presence of excess free thiols by HPLC-PDA analysis. It is filed as physicochemical. As to conditions: pH 7.4, 250 µM. In outline:
as §2

Data set [16] relates to Mus musculus. Briefly: Effect on Erk phosphorylation in hippocampal tissue of scopolamine-induced C57BL/6 mouse memory deficit model at 20 mg/kg, ip treated for 2 hrs prior to test followed by scopolamine challenge 30 mins prior to test by Western blot analysis. As to conditions: in vivo. It is filed as organism-based. In outline:
as §4

Data set [17] in a line: Ratio of drug uptake in C57BL/6 mouse brain to plasma at 20 mg/kg, po measured after 1 to 12 hrs by LC-MS/MS analysis. It is filed as ADME, organism-based. As to conditions: read-out: BPR. In outline: (§5)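 Brain:plasma ratio taken from forebrain and plasma levels in C57BL/6 mice dosed at 20 mg/kg (ip in saline/1% DMSO or po in sesame oil), sampled at 1, 2 or 12 h. Samples extracted by SPE with the d4 internal standard and measured by LC-MS/MS MRM. Mean ± SEM; routes compared by unpaired t test.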

Data set [18] is described as follows: Ratio of drug uptake in C57BL/6 mouse brain to plasma at 20 mg/kg, ip measured after 1 to 12 hrs by LC-MS/MS analysis. It is filed as ADME, organism-based. As to conditions: read-out: BPR. In outline:
as §5

The subject of data set [19] is PC-12. As to the kind of experiment: Neuroprotective activity against oxygen glucose deprivation-induced cell death in rat PC12 cells assessed as change in cell viability at 10 to 50 uM after 24 hrs cotreated with sGC inhibitor ODQ by MTT assay. It is filed as functional, cell-based. A digest of the protocol:
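OGD-exposed PC12 cells (90 min glucose-free HBSS under argon, 37 °C) treated for 24 h with compound with or without the sGC inhibitor ODQ (10 μM). MTT viability read-out (0.5 mg/mL, 4 h, A540). Mean ± SEM (n = 3) of duplicate experiments; one-way ANOVA with Dunnett's test against vehicle.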

A short description of data set [20]: Half life in C57BL/6 mouse brain at 20 mg/kg, ip or po measured after 1 to 12 hrs by LC-MS/MS analysis. It is filed as ADME, organism-based. In outline:
as §3

Molecules are shown by their SMILES. pEC50: −log10 of the molar value. The source made the active and inactive calls.

Regarding `CC1CCN(Cc2no[n+]([O-])c2-c2ccccc2)CC1`, the Activity is on record as 6% with PC-12 [1], -21% with PC-12 [2] and -11% in the data set with PC-12 [3].
The matching figures for `CC1CCN(Cc2no[n+]([O-])c2-c2ccc(Br)cc2)CC1`: 77%, 25% and 96%.
The matching figures for `CC1CCN(Cc2c(-c3ccc(Cl)cc3)no[n+]2[O-])CC1`: 7%, 35% and 25%.
The matching figures for `CC1CCN(Cc2c(-c3ccccc3)no[n+]2[O-])CC1`: 19%, 9% and 16%.
`[2H]C1([2H])CC(C)CC([2H])([2H])N1Cc1no[n+]([O-])c1-c1ccc(F)cc1`: the figures for the Activity with PC-12 [1], with PC-12 [2] and with PC-12 [3] were 20%, 8% and 7%, respectively. The Drug uptake result in data set [4] is listed as “Active”.
For the molecule `COc1ccc(-c2no[n+]([O-])c2CN2CCC(C)CC2)cc1`, the values for the Activity in the data set on PC-12 [1], in the data set on PC-12 [2] and in the data set with PC-12 [3] were 10%, 14% and -1%, respectively.
As for `CCN1C(=O)C=CC1=O` [N-ETHYLMALEIMIDE], the Drug metabolism result in data set [5] is “Metabolite_Detected”.
Regarding `CC1CCN(Cc2c(-c3ccc(F)cc3)no[n+]2[O-])CC1`, the Activity with PC-12 [1] worked out at 11%; with PC-12 [2] it was 11%; in the data set with PC-12 [3], 5%.
As for `[2H]C1([2H])CC(C)CC([2H])([2H])N1Cc1c(-c2ccc(F)cc2)no[n+]1[O-]`, the Activity in the data set with PC-12 [1] was 6%; in the data set on PC-12 [2], 11%; with PC-12 [3], -1%.
Turning to `CC1CCN(Cc2c(-c3ccc(Br)cc3)no[n+]2[O-])CC1`, the Activity in the data set on PC-12 [1] is -2%; in the data set with PC-12 [2], -7%; in the data set with PC-12 [3] it was 19%.
As usually defined, the pEC50 is the EC50 on a negative log10 scale, so that one unit is a factor of ten. As a reminder, the half-life is the time in which the quantity being followed falls by half. With `CC1CCN(Cc2no[n+]([O-])c2-c2ccc(F)cc2)CC1`, the Activity in the data set on PC-12 [1] was 46%; with Mus musculus [10] it was “Non-Toxic”; in the data set on PC-12 [11], “Non-Toxic”; in the data set on Mus musculus [13] it was “Non-Toxic”; in the data set on Mus musculus [16], “Non-Toxic”; in the data set with PC-12 [2], -3%. Moreover, the Activity in the data set with PC-12 [3] was found to be 41%. Besides, the Drug uptake result in [6], in data set [12] and in [4] was “Active” throughout. In the data set on PC-12 [7], the pEC50 was 5.72. For the same molecule, the values for the half-life in data set [8] and in data set [20] were 1.83 h and 0.833 h, respectively. Besides, the result in the data set on PC-12 [9] and in the data set on PC-12 [19] was inactive. Besides, the Time with Mus musculus [14] is listed as 237 s. In addition, the Stability entry in data set [15] is reported as “Stable”. Further, the Kp in data set [17] turned out to be 1.49; in data set [18], 0.68.
With `COc1ccc(-c2c(CN3CCC(C)CC3)no[n+]2[O-])cc1`, the figures for the Activity in the data set with PC-12 [1], in the data set on PC-12 [2] and with PC-12 [3] were 12%, 11% and 5%, respectively.
The matching figures for `CC1CCN(Cc2c(-c3ccc(C(F)(F)F)cc3)no[n+]2[O-])CC1`: 10%, -9% and 0%.
The matching figures for `Cc1ccc(-c2no[n+]([O-])c2CN2CCC(C)CC2)cc1`: 12%, 7% and 10%.
As to `CC1CCN(Cc2no[n+]([O-])c2-c2ccc(C(F)(F)F)cc2)CC1`, the Activity in the data set with PC-12 [1] was -16%; in the data set on PC-12 [2], 2%; in the data set with PC-12 [3], -22%.
Take `CC1CCN(Cc2no[n+]([O-])c2-c2ccc(OC(F)F)cc2)CC1`: the Activity in the data set on PC-12 [1] was 61%; in the data set on PC-12 [2], 67%; in the data set with PC-12 [3], 53%.
The matching figures for `CC1CCN(Cc2no[n+]([O-])c2-c2ccc(Cl)cc2)CC1`: 19%, -10% and 4%.
The matching figures for `Cc1ccc(-c2c(CN3CCC(C)CC3)no[n+]2[O-])cc1`: 13%, 22% and 8%.
The matching figures for `CC1CCN(Cc2c(-c3ccc(OC(F)F)cc3)no[n+]2[O-])CC1`: 86%, 54% and 108%.

The values above are taken from ChEMBL document CHEMBL4219242, “Furoxans (Oxadiazole-4 N-oxides) with Attenuated Reactivity are Neuroprotective, Cross the Blood Brain Barrier, and Improve Passive Avoidance Memory” (J Med Chem, 2018).
